The values below come from PubChem BioAssay.

Structures are written as SMILES. Activity calls are given as the source filed them. Cut-off read from the data, not from the text of the source, unless noted: active = inhibition above about 30%; inactive = the rest.

Test [1] can be described thus: reduced viability of SK-BR-3 breast cancer cells – cell-based, 24 h, human, pilot screen (AID 572;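 active = viability at or below 10% of carrier control in both of two separate runs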;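 note: compound exposure lasted between 18 and 24 h rather than exactly 24 h; 100% = carrier-treated control wells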). The settings on record: SK-BR-3 viability, CellTiter-Glo luminescence, at 10 µM, stronger effect = lower value.
Test [2] in a line: HUVEC growth inhibition – cell-based, human, primary screen (AID 575;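 active = viability at or below 30% in both replicate assays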;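 note: 100% = median of untreated cell wells with 0.1% DMSO on each plate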). The note with it: HUVEC proliferation, CellTiter-Glo luminescence, 72 h; at 10 µM; stronger effect = lower value. A digest of the protocol:
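Test system: HUVEC primary cells. Quantity: 1250 endothelial cells in each well. Dosing: single-point 10 µM, DMSO 0.1% final. Incubation: 72 h treatment at 37 °C. Measured by: CTG luminescence. Control set: DMSO cell controls and MePR drug controls. Plate: collagen-coated 384-well format.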
A general note: ATP-based viability assays read luminescence as a measure of living cells.

Test [3] in a line: H69AR cell proliferation blockers – human, duplicate replicates, primary screen (AID 580;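 active = viability at or under a set limit in both replicates, limit being median viability minus 3 SD, cut at about 48% in these data, passing the limit was not always enough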;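 note: 100% = mean luminescence of untreated wells and 0% = no signal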). The note with it: H69AR lung tumor cells viability, ATP luminescence, 72 h; at 10 µM; stronger effect = lower value.
A short description of test [4]: MRP1 drug-resistance reversers in H69AR cells – cell-based, doxorubicin co-treatment, pilot screen (AID 601;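 active = viability loss from added drug above about 55%, and viability with drug at most 40%, in both replicates, limit read from the data, passing the limit was not always enough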). The note with it: CellTiter-Glo, 72 h, at 10 µM; for differential viability (reversal): stronger effect = higher value.
The nature of test [5]: yeast transport mutant growth inhibition pilot in 384-well plates, post-Golgi transport modulator project (AID 636; in the data active = inhibition above about 31%). The note with it: absorbance 615 nm, about 18 h, stronger effect = higher value.
The nature of test [6]: growth suppression of yeast trafficking mutant, preliminary HTS, modulators of trafficking downstream of Golgi apparatus project, 1536-format plate, OD 615 nm (AID 637). The settings on record: yeast transport mutant growth, absorbance 615 nm, 18 h; stronger effect = higher value.
[7] abbreviates: H69AR cells + 2 uM doxorubicin, measured here: viability with 2 uM doxorubicin, stronger effect = lower value.
Setting [8] is: H69AR cells, compound alone cytotoxicity.

In general, viability refers to a read-out of living cells in per cent, often relative to untreated cells. As usually defined, the inhibition is the relative decrease from the control value, in per cent. Turning to `COCCNC(=O)C(c1ccc(C)o1)N(Cc1cccs1)C(=O)c1snc(C(N)=O)c1N` (stereo unspecified), the viability in test [1] was 87% (inactive); in test [2], 86.8% (inactive); in test [3], 86.4% (inactive); in test [4] (setting [7]), 86%; in test [4] (setting [8]), 86.4%. The differential viability (reversal) in test [4] (H69AR cells + 2 uM doxorubicin) was 0.375% (inactive). In addition, the inhibition in test [5] is 4% (inactive); in test [6] it was 12.7% (inactive).
Consider `COc1ccc2c(c1)c(CC(=O)OCC(=O)O)c(C)n2C(=O)c1ccc(Cl)cc1`, for which the viability in test [1] was 133% (inactive); in test [2] it was 66.8% (inactive); in test [3] it was 96.2% (inactive); in test [4] (setting [7]) it was 90.9%; in test [4] (setting [8]) it was 96.2%. Also, the differential viability (reversal) in test [4] (H69AR cells + 2 uM doxorubicin) is 5.33% (inactive). In addition, the inhibition in test [5] was -5.06% (inactive); in test [6], -0.67% (inactive).
For `CCOc1ccc2[nH]c(O)c(NC(C)=O)c2c1`, the viability in test [1] was 95% (inactive); in test [2], 100% (inactive); in test [3], 94.8% (inactive); in test [4] (setting [7]), 94.1%; in test [4] (setting [8]) it was 94.8%. Besides, the differential viability (reversal) in test [4] (H69AR cells + 2 uM doxorubicin) is 0.61% (inactive). In addition, the inhibition is -4.86% (inactive) in test [5] and 0.91% (inactive) in test [6].
Consider `N#CCc1nc2c3c4c(sc3ncn2n1)CCCC4`, for which the viability was 112% (inactive) in test [1]; 23.6% (active) in test [2]; 86.4% (inactive) in test [3]; 78.1% in test [4] (setting [7]); 86.4% in test [4] (setting [8]). For the same compound, the differential viability (reversal) in test [4] (H69AR cells + 2 uM doxorubicin) is 8.27% (inactive). The inhibition in test [5] is -5.54% (inactive); in test [6], 0.36% (inactive).
Turning to `COc1ccc(Nc2nc(Nc3ccc(OC)cc3)nc(-n3[nH]c(=O)c(C)c3C)n2)cc1`, the viability was 79% (inactive) in test [1]; 92.8% (inactive) in test [2]; 12.1% (active) in test [3]; 11% in test [4] (setting [7]); 12.1% in test [4] (setting [8]). For the same compound, the differential viability (reversal) in test [4] (H69AR cells + 2 uM doxorubicin) was 1.18% (inactive). The figures for the inhibition in test [5] and in test [6] were -4.32% (inactive) and 16.9% (inactive), respectively.
As for `O=C(CN1C(=O)COc2ccccc21)N(Cc1cccnc1)Cc1ccccc1F`, the viability is 78% (inactive) in test [1]; 96.6% (inactive) in test [2]; 83.5% (inactive) in test [3]; 74.9% in test [4] (setting [7]); 83.5% in test [4] (setting [8]). Besides, the differential viability (reversal) in test [4] (H69AR cells + 2 uM doxorubicin) was 8.57% (inactive). In addition, the inhibition in test [5] is -2.97% (inactive); in test [6] it was 0.55% (inactive).
Regarding `O=C(CN1CCN(c2ccccn2)CC1)N1c2ccccc2CCc2ccccc21`, the viability is 95% (inactive) in test [1]; 88.1% (inactive) in test [2]; 107% (inactive) in test [3]; 108% in test [4] (setting [7]); 107% in test [4] (setting [8]). Also, in test [4] (H69AR cells + 2 uM doxorubicin), the differential viability (reversal) is -0.175% (inactive). For the same compound, the inhibition is -6.08% (inactive) in test [5] and -0.55% (inactive) in test [6].
As for `COc1cccc2c(=O)cc(C)n(CC(=O)Nc3ccc(C)c(C)c3)c12`, the viability in test [1] is 105% (inactive); in test [2], 84.5% (inactive); in test [3], 95.5% (inactive); in test [4] (setting [7]) it was 82.1%; in test [4] (setting [8]) it was 95.5%. For the same compound, the differential viability (reversal) in test [4] (H69AR cells + 2 uM doxorubicin) is 13.4% (inactive). Moreover, the figures for the inhibition in test [5] and in test [6] were -8.4% (inactive) and -2.91% (inactive), respectively.
On to `COc1cc(S(=O)(=O)NC2CCCCC2C)ccc1Cl` (stereo unspecified), for which the viability in test [1] is 83% (inactive); in test [2], 98.3% (inactive); in test [3], 92.4% (inactive); in test [4] (setting [7]), 95.8%; in test [4] (setting [8]) it was 92.4%. Also, the differential viability (reversal) in test [4] (H69AR cells + 2 uM doxorubicin) was -3.38% (inactive). The inhibition in test [5] was -7.81% (inactive); in test [6], 1.45% (inactive).
Regarding `Cc1nnc(NC(=O)C2CCCO2)s1` (stereo unspecified), the viability was 90% (inactive) in test [1]; 105% (inactive) in test [2]; 96.4% (inactive) in test [3]; 107% in test [4] (setting [7]); 96.4% in test [4] (setting [8]). In addition, the differential viability (reversal) in test [4] (H69AR cells + 2 uM doxorubicin) was -10.5% (inactive). Besides, the results for the inhibition in test [5] and in test [6] were -2.47% (inactive) and -0.91% (inactive), respectively.
As to `COc1ccc(-n2ncc3c(NCc4ccc5c(c4)OCO5)ncnc32)cc1`, the viability in test [1] was 92.5% (inactive); in test [2] it was 49.8% (inactive); in test [3], 6.44% (active); in test [4] (setting [7]), 17.4%; in test [4] (setting [8]), 6.44%. The differential viability (reversal) in test [4] (H69AR cells + 2 uM doxorubicin) is -11% (inactive). In addition, the inhibition was -3.55% (inactive) in test [5] and 3.71% (inactive) in test [6].
For the compound `C[C@@H]1C[C@H]2[C@@H]3C[C@H](F)C4=CC(=O)C=C[C@]4(C)[C@@]3(F)[C@@H](O)C[C@]2(C)[C@@]1(O)C(=O)COC(=O)C(C)(C)C`, the viability is 103% (inactive) in test [1]; 76.9% (inactive) in test [2]; 79.5% (inactive) in test [3]; 87.3% in test [4] (setting [7]); 79.5% in test [4] (setting [8]). Further, the differential viability (reversal) in test [4] (H69AR cells + 2 uM doxorubicin) is -7.82% (inactive). Moreover, the inhibition in test [5] was -3.38% (inactive); in test [6], -11.3% (inactive).
